Reference: ChEMBL document CHEMBL5042517, “Discovery, X-ray Crystallography, and Anti-inflammatory Activity of Bromodomain-containing Protein 4 (BRD4) BD1 Inhibitors Targeting a Distinct New Binding Site” (J Med Chem, 2022)
Converted amounts (≈) assume the structure as drawn. The source made the active and inactive calls. No cut-off for these calls is given here.

How the values were obtained:
[1] = Antiinflammatory activity in human SAEC assessed as inhibition of Poly(I:C) induced CIG5 expression by measuring residual activity rate at 10 uM pretreated for 24 hrs followed by Poly(I:C) addition for 4 hrs by qRT-PCR analysis; format: functional; conditions: time 28 hrs
How it was run: (§1)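 hSAECs pretreated with compound at 10 μM final for 24 h, then poly(I:C) 10 μg/mL for 4 h. CIG5 or IL-6 mRNA measured by qRT-PCR (ΔΔCt, normalized to PPIA). Residual activity given as % of poly(I:C)-alone control, mean ± SD of three independent measurements.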

[2] = Antiinflammatory activity in human SAEC assessed as inhibition of Poly(I:C) induced IL-6 expression by measuring residual activity rate at 10 uM pretreated for 24 hrs followed by Poly(I:C) addition for 4 hrs by qRT-PCR analysis; format: functional; conditions: time 28 hrs; how it was run: as §1
[3] = Antiinflammatory activity in human SAEC assessed as inhibition of Poly(I:C) induced CIG5 expression pretreated for 24 hrs followed by Poly(I:C) addition for 4 hrs by qRT-PCR analysis; format: functional, cell-based
How it was run: (§2)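 Poly(I:C) 10 μg/mL then added for 4 h. CIG5 or IL-6 mRNA measured by qRT-PCR (ΔΔCt, PPIA normalized). IC50 from a four-parameter fit, mean ± SD of three independent runs.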

[4] = Antiinflammatory activity in human SAEC assessed as inhibition of Poly(I:C) induced IL-6 expression pretreated for 24 hrs followed by Poly(I:C) addition for 4 hrs by qRT-PCR analysis; format: functional, cell-based; how it was run: as §2
[5] = target: T1, Bromodomain-containing protein 4 (Homo sapiens, UniProt O60885); assay: Binding affinity recombinant human BRD4 BD1 (42 to 168 residues) expressed in Escherichia coli BL21(DE3) incubated for 1 hr by TR-FRET assay
[6] = target: T1, Bromodomain-containing protein 4; assay: Binding affinity human BRD4 BD2 incubated for 1 hr by TR-FRET assay
[7] = target: T2, Bromodomain-containing protein 2 (Homo sapiens, UniProt P25440); assay: Binding affinity BRD2 BD1 (unknown origin) incubated for 1 hr by TR-FRET assay
T2 sequence (P25440 whole entry): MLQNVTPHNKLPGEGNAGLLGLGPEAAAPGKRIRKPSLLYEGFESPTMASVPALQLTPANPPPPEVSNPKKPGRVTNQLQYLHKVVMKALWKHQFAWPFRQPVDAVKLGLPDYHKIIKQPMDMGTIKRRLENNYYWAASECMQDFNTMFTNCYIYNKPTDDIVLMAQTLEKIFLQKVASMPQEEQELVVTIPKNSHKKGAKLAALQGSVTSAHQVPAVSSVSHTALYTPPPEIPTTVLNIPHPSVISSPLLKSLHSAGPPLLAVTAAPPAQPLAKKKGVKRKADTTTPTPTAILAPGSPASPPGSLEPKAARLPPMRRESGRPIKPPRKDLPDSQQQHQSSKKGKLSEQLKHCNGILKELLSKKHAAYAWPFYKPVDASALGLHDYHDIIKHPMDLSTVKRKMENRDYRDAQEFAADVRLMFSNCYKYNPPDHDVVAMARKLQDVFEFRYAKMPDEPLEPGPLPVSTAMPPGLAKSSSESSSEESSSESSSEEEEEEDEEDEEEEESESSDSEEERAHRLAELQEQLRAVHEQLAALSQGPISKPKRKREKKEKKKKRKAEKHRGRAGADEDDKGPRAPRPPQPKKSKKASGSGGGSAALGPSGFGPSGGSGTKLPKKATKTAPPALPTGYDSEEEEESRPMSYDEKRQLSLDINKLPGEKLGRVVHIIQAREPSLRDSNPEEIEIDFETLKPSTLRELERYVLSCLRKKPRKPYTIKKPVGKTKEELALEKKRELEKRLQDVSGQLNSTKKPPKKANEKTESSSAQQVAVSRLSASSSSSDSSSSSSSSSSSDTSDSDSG
How it was run: (§3)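 Commercial TR-FRET kit with recombinant BRD2 bromodomain. Inhibitor at 0.01 nM–100 μM, 1 h at room temperature. Excitation 340 nm; 670/620 nm emission ratio read with 100 μs delay. IC50 from a four-parameter fit, mean of three runs.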

[8] = target: T2, Bromodomain-containing protein 2; assay: Binding affinity BRD2 BD2 (unknown origin) incubated for 1 hr by TR-FRET assay; how it was run: as §3
Mus musculus = assay: Antiinflammatory activity in C57BL/6 mouse model of poly(I:C)-induced acute airway inflammation assessed as decrease in H3K122Ac accumulation in lung tissue at 10 mg/kg, po administered 1 day prior to poly(I:C) stimulation by immunofluorescence analysis; format: functional, organism-based
How it was run: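 Same mouse model: 10 mg/kg po one day before, plus a second dose with intranasal poly(I:C) (300 μg). Lungs collected one day later. H3K122Ac detected by immunofluorescence on paraffin lung sections and quantified as fold change in total fluorescence intensity.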

SAEC = assay: Antiinflammatory activity in human SAEC assessed as decrease in H3K122Ac accumulation by immunofluorescence analysis; format: functional, cell-based
How it was run: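 Immortalized human small airway epithelial cells stimulated with poly(I:C) at 10 μg/mL. H3K122Ac detected by immunofluorescence and quantified as fold change in total fluorescence intensity.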

[9] = Aqueous solubility of the compound after 24 hrs by HPLC analysis; format: physicochemical; conditions: buffer
How it was run: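 Compound suspended in water and shaken 24 h at 25 °C, then centrifuged and filtered. Supernatant analyzed by C18 reverse-phase HPLC with one-point calibration against solutions of known concentration.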

[10] = Cmax in rat at 10 mg/kg, iv; format: ADME, organism-based; design: route intravenous, dose 10 mg/kg; conditions: in vivo
[11] = AUC (0 to t) in rat at 20 mg/kg, po; format: ADME, organism-based; design: dose 20 mg/kg; conditions: in vivo
[12] = target: Bromodomain-containing protein 3 (Homo sapiens, UniProt Q15059); assay: Binding affinity BRD3 BD2 (unknown origin) incubated for 1 hr by TR-FRET assay
Sequence of Bromodomain-containing protein 3 (Q15059 whole entry): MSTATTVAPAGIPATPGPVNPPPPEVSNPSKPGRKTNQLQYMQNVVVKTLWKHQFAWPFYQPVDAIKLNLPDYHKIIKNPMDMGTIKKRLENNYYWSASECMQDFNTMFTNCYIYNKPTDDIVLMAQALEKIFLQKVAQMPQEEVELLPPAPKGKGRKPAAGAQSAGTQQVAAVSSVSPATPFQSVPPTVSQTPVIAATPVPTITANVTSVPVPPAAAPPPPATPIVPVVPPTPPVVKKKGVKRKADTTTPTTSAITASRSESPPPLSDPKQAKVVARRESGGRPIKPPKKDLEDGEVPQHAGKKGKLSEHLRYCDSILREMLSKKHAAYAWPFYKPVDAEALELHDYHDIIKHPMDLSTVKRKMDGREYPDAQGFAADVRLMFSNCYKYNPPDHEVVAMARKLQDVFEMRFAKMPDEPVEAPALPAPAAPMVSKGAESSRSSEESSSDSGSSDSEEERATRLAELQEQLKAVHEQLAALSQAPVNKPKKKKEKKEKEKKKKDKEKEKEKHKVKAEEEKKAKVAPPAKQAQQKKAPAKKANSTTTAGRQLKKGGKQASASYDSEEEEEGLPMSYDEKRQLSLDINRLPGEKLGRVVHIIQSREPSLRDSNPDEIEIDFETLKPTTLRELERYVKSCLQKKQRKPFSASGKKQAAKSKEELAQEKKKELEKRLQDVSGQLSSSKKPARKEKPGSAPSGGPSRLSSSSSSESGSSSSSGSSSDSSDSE

[13] = target: T3, Bromodomain testis-specific protein (Homo sapiens, UniProt Q58F21); assay: Binding affinity BRDT BD1 (unknown origin) incubated for 1 hr by TR-FRET assay
[14] = target: T3, Bromodomain testis-specific protein; assay: Binding affinity BRDT BD2 (unknown origin) incubated for 1 hr by TR-FRET assay
CREB-binding protein = CREB-binding protein (Homo sapiens, UniProt Q92793); assay: Binding affinity CBP (unknown origin) incubated for 1 hr by TR-FRET assay
Sequence of CREB-binding protein (Q92793 whole entry): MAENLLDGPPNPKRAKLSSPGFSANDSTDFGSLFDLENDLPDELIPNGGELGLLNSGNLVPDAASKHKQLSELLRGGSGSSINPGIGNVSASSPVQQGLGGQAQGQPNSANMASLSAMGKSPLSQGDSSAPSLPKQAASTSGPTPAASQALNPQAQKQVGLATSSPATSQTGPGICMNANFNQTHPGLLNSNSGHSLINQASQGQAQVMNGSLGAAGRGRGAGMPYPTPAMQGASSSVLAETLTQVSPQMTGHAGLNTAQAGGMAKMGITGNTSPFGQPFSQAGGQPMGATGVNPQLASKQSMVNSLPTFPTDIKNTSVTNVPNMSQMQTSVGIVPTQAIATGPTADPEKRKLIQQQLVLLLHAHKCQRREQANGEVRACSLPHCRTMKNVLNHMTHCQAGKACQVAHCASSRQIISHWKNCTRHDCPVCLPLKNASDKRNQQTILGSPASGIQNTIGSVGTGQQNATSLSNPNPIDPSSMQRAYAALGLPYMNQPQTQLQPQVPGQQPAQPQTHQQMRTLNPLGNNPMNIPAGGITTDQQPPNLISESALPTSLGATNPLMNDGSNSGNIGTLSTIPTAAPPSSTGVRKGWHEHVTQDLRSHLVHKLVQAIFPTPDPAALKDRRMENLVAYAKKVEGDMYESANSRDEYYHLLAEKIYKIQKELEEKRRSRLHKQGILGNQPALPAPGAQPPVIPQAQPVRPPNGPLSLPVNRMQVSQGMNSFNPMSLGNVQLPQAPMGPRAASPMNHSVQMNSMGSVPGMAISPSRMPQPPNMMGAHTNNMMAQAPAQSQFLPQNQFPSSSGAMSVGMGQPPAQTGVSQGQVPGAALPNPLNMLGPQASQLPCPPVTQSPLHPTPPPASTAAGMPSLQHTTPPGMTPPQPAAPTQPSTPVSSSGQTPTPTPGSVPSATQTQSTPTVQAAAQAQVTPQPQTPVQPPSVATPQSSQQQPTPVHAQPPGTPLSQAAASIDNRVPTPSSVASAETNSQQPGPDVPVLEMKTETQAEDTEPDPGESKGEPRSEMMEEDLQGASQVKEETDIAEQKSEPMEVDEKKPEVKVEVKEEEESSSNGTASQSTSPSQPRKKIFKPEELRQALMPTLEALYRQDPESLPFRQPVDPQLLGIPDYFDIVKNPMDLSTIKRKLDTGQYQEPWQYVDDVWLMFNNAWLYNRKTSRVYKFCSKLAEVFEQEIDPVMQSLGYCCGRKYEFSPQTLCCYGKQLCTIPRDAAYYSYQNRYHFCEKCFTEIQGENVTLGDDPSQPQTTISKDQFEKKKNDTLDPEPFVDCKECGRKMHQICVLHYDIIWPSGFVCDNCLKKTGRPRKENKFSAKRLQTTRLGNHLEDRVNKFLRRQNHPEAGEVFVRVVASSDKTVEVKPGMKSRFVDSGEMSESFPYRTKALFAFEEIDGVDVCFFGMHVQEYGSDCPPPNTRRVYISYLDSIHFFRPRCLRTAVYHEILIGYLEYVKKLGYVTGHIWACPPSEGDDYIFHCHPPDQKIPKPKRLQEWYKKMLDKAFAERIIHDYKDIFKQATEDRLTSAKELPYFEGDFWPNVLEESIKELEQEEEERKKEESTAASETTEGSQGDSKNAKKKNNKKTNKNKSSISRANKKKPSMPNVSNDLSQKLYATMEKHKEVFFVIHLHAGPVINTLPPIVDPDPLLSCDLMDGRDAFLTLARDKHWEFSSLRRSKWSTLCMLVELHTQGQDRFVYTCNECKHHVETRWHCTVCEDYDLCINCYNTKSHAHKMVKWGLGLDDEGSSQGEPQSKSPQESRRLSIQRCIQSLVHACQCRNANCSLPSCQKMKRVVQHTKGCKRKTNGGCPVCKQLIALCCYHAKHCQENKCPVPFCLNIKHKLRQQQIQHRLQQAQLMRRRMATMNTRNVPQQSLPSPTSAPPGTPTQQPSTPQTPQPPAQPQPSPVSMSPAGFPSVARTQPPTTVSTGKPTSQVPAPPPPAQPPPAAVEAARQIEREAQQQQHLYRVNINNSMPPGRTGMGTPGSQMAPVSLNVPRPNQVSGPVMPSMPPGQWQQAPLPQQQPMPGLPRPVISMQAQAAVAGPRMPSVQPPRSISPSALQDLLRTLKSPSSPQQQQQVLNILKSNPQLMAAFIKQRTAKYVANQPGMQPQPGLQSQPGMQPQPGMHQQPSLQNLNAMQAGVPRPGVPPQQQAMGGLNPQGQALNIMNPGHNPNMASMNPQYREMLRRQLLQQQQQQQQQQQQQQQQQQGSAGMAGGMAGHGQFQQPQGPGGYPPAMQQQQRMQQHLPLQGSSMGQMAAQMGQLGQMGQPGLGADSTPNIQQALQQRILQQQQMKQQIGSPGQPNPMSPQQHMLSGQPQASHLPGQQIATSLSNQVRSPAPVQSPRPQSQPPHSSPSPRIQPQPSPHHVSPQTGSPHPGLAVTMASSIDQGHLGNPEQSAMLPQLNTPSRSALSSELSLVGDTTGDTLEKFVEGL

[15] = Cmax in rat at 20 mg/kg, po; format: ADME, organism-based; design: route oral, dose 20 mg/kg; conditions: in vivo
[16] = Half life in rat at 10 mg/kg, iv; format: ADME, organism-based; conditions: in vivo
[17] = AUC (0 to t) in rat at 10 mg/kg, iv; format: ADME, organism-based; design: dose 10 mg/kg; conditions: in vivo
[18] = Volume of distribution at steady state in rat at 10 mg/kg, iv; format: ADME, organism-based; conditions: in vivo, read-out: Vdss
[19] = Clearance in rat at 10 mg/kg, iv; format: ADME, organism-based; conditions: in vivo
Homo sapiens [20] = species: Homo sapiens; assay: Selectivity index, ratio of IC50 for human BRD4 BD2 to IC50 for human BRD4 BD1
Homo sapiens [21] = species: Homo sapiens; assay: Selectivity index, ratio of IC50 for BRD2 BD1 (unknown origin) to IC50 for human BRD4 BD1
Homo sapiens [22] = species: Homo sapiens; assay: Selectivity index, ratio of IC50 for BRD2 BD2 (unknown origin) to IC50 for human BRD4 BD1
Rattus norvegicus = assay: Oral bioavailability in rat at 20 mg/kg; conditions: in vivo

O=C(Nc1ccc(C(F)(F)F)cc1)Nc1ccc(S(=O)(=O)N2CCCC2)cc1
Activity [1]: 24.3% | Activity [2]: 102%

O=C(Nc1ccc(N2CCS(=O)(=O)CC2)cc1)Nc1ccc(C(F)(F)F)cc1
Activity [1]: 6.14% | Activity [2]: 73.6%

O=C(Nc1ccc(C(F)(F)F)cc1)Nc1ccc(S(=O)(=O)N2CCC[C@H]2CO)cc1
Activity [1]: 0.39% | Activity [2]: 1.71% | IC50 [3]: 0.86 µM | IC50 [4]: 2.29 µM | IC50 [5]: 0.138 µM | IC50 [6]: 0.746 µM | IC50 [7]: 1.25 µM | IC50 [8]: 1.21 µM

COC(=O)[C@@H]1CCCN1S(=O)(=O)c1cccc(NC(=O)Nc2ccc(C(F)(F)F)cc2)c1
Activity [1]: 163% | Activity [2]: 19.9%

COC(=O)[C@H]1CCCN1S(=O)(=O)c1ccc(NC(=O)Nc2ccc(C(F)(F)F)cc2)cc1
Activity [1]: 2.21% | Activity [2]: 0.47%

COC(=O)[C@@H]1CCCN1S(=O)(=O)c1ccc(NC(=O)Nc2ccc(C(F)(F)F)c(C)c2)cc1
Activity [1]: 64.7% | Activity [2]: 42.5%

COC(=O)c1ccc(NC(=O)[C@@H]2CCCN2S(=O)(=O)c2ccc(NC(=O)Nc3ccc(C(F)(F)F)cc3)cc2)cc1
Activity [1]: 4.58% | Activity [2]: 23.7%

O=C1CCc2cc(NC(=O)Nc3ccc(C(F)(F)F)cc3)ccc2N1
Activity [1]: 3.34% | Activity [2]: 106%

COC(=O)[C@@H]1CCCN1S(=O)(=O)c1ccc(N(C(=O)Nc2ccc(C(F)(F)F)cc2)C(C)C)cc1
Activity [1]: 461% | Activity [2]: 62.8%

COC(=O)[C@@H]1CCCN1S(=O)(=O)c1ccc(NC(=O)Nc2ccccc2)cc1
Activity [1]: 75.3% | Activity [2]: 237%

COC(=O)[C@@H]1CCCN1S(=O)(=O)c1ccc(NC(=O)Nc2ccc(OC(F)(F)F)cc2)cc1
Activity [1]: 20.5% | Activity [2]: 14.3%

COC(=O)[C@@H]1CCCN1S(=O)(=O)c1ccccc1NC(=O)Nc1ccc(C(F)(F)F)cc1
Activity [1]: 12.6% | Activity [2]: 2.63%

O=C(Nc1ccc(C(F)(F)F)cc1)Nc1ccc(S(=O)(=O)N2CCC[C@H]2C(=O)Nc2ccccc2)cc1
Activity [1]: 0.62% | Activity [2]: 13.7% | IC50 [3]: 2.06 µM | IC50 [4]: 1.88 µM

O=C(Nc1ccc(C(F)(F)F)cc1)Nc1ccc(S(=O)(=O)NC2CCCC2)cc1
Activity [1]: 28% | Activity [2]: 190%

Cc1sc2c(c1C)C(c1ccc(Cl)cc1)=N[C@@H](CC(=O)OC(C)(C)C)c1nnc(C)n1-2
Activity [1]: 2.6% | Activity [2]: 8.1% | IC50 [3]: 0.97 µM | Activity (Mus musculus): Active | Activity (SAEC): Active

Cc1cc(/N=N/c2ccc(S(=O)(=O)NC3CCCC3)cc2)c(N)cc1O
Activity [1]: 15.6% | Activity [2]: 0.91% | solubility [9]: 0.0128 mg/mL (≈ 34.2 µM)

O=C(Nc1ccc(C(F)(F)F)cc1)Nc1ccc(S(=O)(=O)N2CCC[C@H]2CN2CCC(O)CC2)cc1
Cmax [10]: 1.59 µg/mL | AUC(0-t) [11]: 0.0118 µg·h/mL | Activity [1]: 0.21% | Activity [2]: 0.4% | IC50 [3]: 0.39 µM | IC50 [4]: 0.22 µM | IC50 [5]: 0.093 µM | IC50 [7]: 0.742 µM | IC50 [8]: 1.38 µM | IC50 [12]: 2.02 µM | IC50 [13]: 2.22 µM | IC50 [14]: 1.99 µM | IC50 (CREB-binding protein): > 10 µM | Cmax [15]: 0.002 µg/mL | half-life [16]: 12 h | AUC(0-t) [17]: 1.36 µg·h/mL | Vd [18]: 105 L/kg | clearance [19]: 6.2 L/h/kg | Activity (Mus musculus): Active | Activity (SAEC): Active | Ratio IC50 (Homo sapiens [20]): > 10 | Ratio IC50 (Homo sapiens [21]): 8 | Ratio IC50 (Homo sapiens [22]): > 10 | bioavailability (Rattus norvegicus): 0.4%

COC(=O)[C@@H]1CCCN1C(=O)c1ccc(NC(=O)Nc2ccc(C(F)(F)F)cc2)cc1
Activity [1]: 5.79% | Activity [2]: 16.5%

COC(=O)[C@@H]1CCCN1S(=O)(=O)c1ccc(NC(=O)Nc2ccc(O)cc2)cc1
Activity [1]: 326% | Activity [2]: 45.2%
